Assay results taken from ChEMBL document CHEMBL4334463, “Free Ligand 1D NMR Conformational Signatures To Enhance Structure Based Drug Design of a Mcl-1 Inhibitor (AZD5991) and Other Synthetic Macrocycles” (J Med Chem, 2019).

Legend:
[1] = target: T1, Induced myeloid leukemia cell differentiation protein Mcl-1 (Homo sapiens, UniProt Q07820); assay: Inhibition of Mcl1 (unknown origin) by TR-FRET assay
Target sequence in this assay (Q07820 whole entry): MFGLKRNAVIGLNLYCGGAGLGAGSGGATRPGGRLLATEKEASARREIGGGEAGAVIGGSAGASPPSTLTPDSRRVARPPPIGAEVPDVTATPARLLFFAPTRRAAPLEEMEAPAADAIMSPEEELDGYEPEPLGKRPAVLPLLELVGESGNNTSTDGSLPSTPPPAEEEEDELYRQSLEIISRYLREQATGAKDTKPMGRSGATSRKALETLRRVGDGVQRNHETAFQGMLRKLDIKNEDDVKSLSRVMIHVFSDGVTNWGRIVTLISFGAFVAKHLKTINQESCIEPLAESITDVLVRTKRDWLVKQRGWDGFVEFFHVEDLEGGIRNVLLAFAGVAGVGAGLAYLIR

[2] = Lipophilicity, logD of the compound at pH 7.4; type: physicochemical; conditions: buffer
Procedure, shortened: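 Shake-flask partitioning to determine logD, with the aqueous phase at pH 7.4.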

[3] = target: T2, B-cell lymphoma 6 protein (Homo sapiens, UniProt P41182); assay: Inhibition of Bcl6 (unknown origin) by TR-FRET assay
[4] = target: T1, Induced myeloid leukemia cell differentiation protein Mcl-1
Target sequence in this assay (Q07820 whole entry): as above

[5] = target: T1, Induced myeloid leukemia cell differentiation protein Mcl-1; assay: Binding affinity to Mcl-1 (unknown origin) by SPR assay
Target sequence in this assay (Q07820 whole entry, looked up): as the sequence (Q07820 whole entry) above

[6] = target: T2, B-cell lymphoma 6 protein

| Compound | Ki [1] | logD [2] | other results |
| --- | --- | --- | --- |
| CNC(=O)C[C@@H](Cc1ccc(Cl)c(Cl)c1)NC(=O)CN1C(=O)[C@@H](NC(=O)C[C@@H](N)Cc2ccc(Cl)cc2)CCc2ccccc21 | 1990 nM | 3.8 |  |
| C[C@@H]1CCCCN(C)c2cc(n3ncc(C#N)c3n2)Nc2cc3c(c(c2)O1)N(C)C(=O)CC3 |  | 4 | IC50 [3]: 25 nM |
| CN1CCCN[C@@H](Cc2ccc(Cl)cc2)CC(=O)N[C@H]2CCc3ccccc3N(CC(=O)N[C@H](Cc3ccc(Cl)c(Cl)c3)CC1=O)C2=O | 155 nM | 4.3 |  |
| CN1CCCCCOc2cc(cc3c2N(C)C(=O)CC3)Nc2cc1nc1c(C#N)cnn21 |  | 3.6 | IC50 [3]: 190 nM |
| N#Cc1cnn2c(Nc3ccc4c(c3)CCC(=O)N4)cc(N3CCC[C@H]3CO)nc12 |  | 2.3 |  |
| CN1CCCN[C@@H](Cc2ccc(S(C)(=O)=O)cc2)CC(=O)N[C@H]2CCc3ccccc3N(CC(=O)N[C@H](Cc3ccc(Cl)c(CCc4ccccc4)c3)CC1=O)C2=O |  | 4.1 | T1/2 [4]: 0.3 min |
| Cc1cc(CSCc2nn(C)c(C)c2-c2cccc3c(CCCOc4cccc5ccccc45)c(C(=O)O)[nH]c23)nn1C |  | 4.2 |  |
| C[C@@H]1CCN(C)C(=O)C[C@@H](Cc2ccc(Cl)c(Cl)c2)NC(=O)CN2C(=O)[C@H](CCc3ccccc32)NC(=O)C[C@H](Cc2ccc(Cl)cc2)N1 | 739 nM |  |  |
| O=C1C[C@@H](Cc2ccc(Cl)c(Cl)c2)NC(=O)CN2C(=O)[C@H](CCc3ccccc32)NC(=O)C[C@H](Cc2ccc(Cl)cc2)NCCCN1 | 5210 nM | 3.7 |  |
| CC1CCN[C@@H](Cc2ccc(Cl)cc2)CC(=O)N[C@H]2CCc3ccccc3N(CC(=O)N[C@H](Cc3ccc(Cl)c(Cl)c3)CC(=O)N1C)C2=O (stereo in doubt; 12) | 300 nM |  |  |
| N#Cc1cnn2c3cc(nc12)N1CC[C@@H](C1)OC/C=C/COc1cc(cc2c1NC(=O)CC2)N3 |  | 2.4 |  |
| N#Cc1cnn2c(Nc3ccc4c(c3)CCC(=O)N4)cc(N3CCC[C@H]3CC(=O)O)nc12 |  | -0.4 |  |
| Cc1nn(C)c(C)c1-c1cccc2c(CCCOc3cccc4ccccc34)c(C(=O)O)[nH]c12 | 290 nM | 3.6 | Kd [5]: 480 nM |
| CC1CCN[C@@H](Cc2ccc(Cl)cc2)CC(=O)N[C@H]2CCc3ccccc3N(CC(=O)N[C@H](Cc3ccc(Cl)c(Cl)c3)CC(=O)N1C)C2=O (stereo in doubt; 11) | 4960 nM |  |  |
| N#Cc1cnn2c3cc(nc12)N1C[C@H](C[C@H]1CO)OC/C=C/COc1cc(cc2c1NC(=O)CC2)N3 |  | 2.2 | T1/2 [6]: 2 min |
| C[C@H]1CCN(C)C(=O)C[C@@H](Cc2ccc(Cl)c(Cl)c2)NC(=O)CN2C(=O)[C@H](CCc3ccccc32)NC(=O)C[C@H](Cc2ccc(Cl)cc2)N1 | 48 nM |  |  |
